15 molecules from ChEMBL document CHEMBL1124498 can be followed below.

The test system of assay [1] is aldehyde dehydrogenase (Saccharomyces cerevisiae). Nature of the assay: In vitro inhibition of yeast aldehyde dehydrogenase. The arrangement: concentration or dose not given beside the values. As to conditions: concentration not given here.
The test system is the same in assay [2]. Briefly: In vitro inhibition of yeast aldehyde dehydrogenase is evaluated by the formation of NADH.
Assay [3] has as its target T1, Aldehyde dehydrogenase, mitochondrial (Rattus norvegicus) (UniProt P11884).
T1 sequence (whole entry): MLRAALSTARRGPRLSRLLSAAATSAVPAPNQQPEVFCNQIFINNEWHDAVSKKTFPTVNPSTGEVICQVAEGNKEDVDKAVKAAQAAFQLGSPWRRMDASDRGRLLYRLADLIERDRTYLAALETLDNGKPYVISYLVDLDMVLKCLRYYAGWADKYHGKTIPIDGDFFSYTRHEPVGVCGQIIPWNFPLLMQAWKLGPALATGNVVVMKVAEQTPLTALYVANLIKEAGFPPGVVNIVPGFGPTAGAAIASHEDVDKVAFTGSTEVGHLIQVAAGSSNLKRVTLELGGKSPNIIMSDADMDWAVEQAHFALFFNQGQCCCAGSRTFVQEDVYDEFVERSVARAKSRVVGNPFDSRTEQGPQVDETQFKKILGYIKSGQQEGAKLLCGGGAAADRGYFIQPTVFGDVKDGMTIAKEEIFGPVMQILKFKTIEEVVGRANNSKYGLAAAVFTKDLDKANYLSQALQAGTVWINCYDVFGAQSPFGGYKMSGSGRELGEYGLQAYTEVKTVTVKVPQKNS
Nature of the assay: Inhibition of class II aldehyde dehydrogenase in vitro in intact rat liver mitochondria assayed by nmol of acetaldehyde oxidized/min.mg of protein. Summed up:
(§1)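 Mitochondria from overnight-fasted male rats (200–250 g). Preincubated 5 min at 37 °C, then acetaldehyde (200 nmol) added for 5 min. Quenched with cold HClO4; acetaldehyde loss read by head-space GC; Lowry protein.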

The target in assay [4] is T1, Aldehyde dehydrogenase, mitochondrial (Rattus norvegicus). Nature of the assay: Inhibition of class II aldehyde dehydrogenase in vitro in osmotically disrupted rat liver mitochondria assayed by nmol of acetaldehyde oxidized/min.mg of protein. Put shortly: (§2)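 Liver mitochondria from overnight-fasted male rats (200–250 g), osmotically disrupted by leaving sucrose out of the medium. Preincubated 5 min at 37 °C, then acetaldehyde (200 nmol) added for 5 min. HClO4 quench; head-space GC; Lowry protein.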

Assay [5] shares this target. Briefly: Percent inhibition of class II aldehyde dehydrogenase in vitro in intact rat liver mitochondria. As to conditions: concentration not given here. Summed up: as §1
The target is the same in assay [6]. Nature of the assay: Percent inhibition of class II aldehyde dehydrogenase in vitro in osmotically disrupted rat liver mitochondria. As to conditions: concentration not given here. Put shortly: as §2
Assay [7] relates to Saccharomyces cerevisiae. Briefly: In vitro inhibition of yeast […] is evaluated by the formation of NADH at 100 uM concentration of compound. Summed up: (§3)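 Commercial yeast AlDH (0.074 IU) was preincubated 10 min at 0 °C with test agent added in acetone, in 100 mM potassium phosphate pH 7.4 containing 1.0 mM NAD+. Concentration is the final level in this primary mix. A 20-µL aliquot went into 0.5 mM NAD+, 1.0 mM EDTA, 30% glycerol, 80 mM potassium phosphate pH 8.0; reaction started with benzaldehyde (0.6 µmol); NADH read at 340 nm.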

In assay [8] the test system is Saccharomyces cerevisiae. Nature of the assay: In vitro inhibition of yeast […] at 1 uM concentration of compound.
Assay [9] has as its system Saccharomyces cerevisiae. Briefly: In vitro inhibition of yeast […] at 100 uM concentration of compound.
The subject of assay [10] is Saccharomyces cerevisiae. Briefly: In vitro inhibition of yeast aldehyde dehydrogenase at 100 uM concentration of compound. Summed up: as §3
Assay [11] relates to Saccharomyces cerevisiae. Nature of the assay: Inhibition of yeast […] is evaluated by formation by NADH in vitro at 10 uM concentration of compound. Put shortly: as §3
Assay [12] has as its system Saccharomyces cerevisiae. Briefly: Inhibition of yeast aldehyde dehydrogenase is evaluated by formation by NADH in vitro at 10 uM concentration of compound. Put shortly:
as §3

Where “and” joins values, the source holds several entries; their conditions need not be identical. Equal values may be shown once.

A word on the inhibition: it is the change of the read-out against control, counted positive when it falls. The molecule `CCCNC(=O)N(CC)S(=O)(=O)c1ccc(Cl)cc1` yielded an inhibition in assay [1] of 98.6%. The molecule also registered an ALDH activity (NADH formation rate) in assay [2] of 1.4 nM/min.

As to `CCCNC(=O)N(C)S(=O)(=O)c1ccc(Cl)cc1`, the values for the AIDH activity in assay [3] and in assay [4] were 13.4 nM/min and 19 nM/min, respectively. In addition, the inhibition is 48.9% in assay [5], 73.7% in [6] and 99.6% in [1]. Moreover, in [2], the ALDH activity (NADH formation rate) was found to be 0.6 nM/min.

In turn, `CCCN=C=O` displayed an AIDH activity in assay [7] of 0 nM/min. Further, the inhibition is 8.8% in [8]; 100% and 98.5% in assay [9].

Turning to `CCCN(C)C(=O)NS(=O)(=O)c1ccc(Cl)cc1`, the inhibition in assay [1] came to 0%. For the same molecule, the ALDH activity (NADH formation rate) in assay [2] stood at 15 nM/min.

In [1], `CCN(C(=O)NC(C)(C)C)S(=O)(=O)c1ccc(Cl)cc1` returned an inhibition of 97.3%. Besides, the ALDH activity (NADH formation rate) in assay [2] was 2.7 nM/min.

Turning to `CCCCN=C=O`, the results for the inhibition in assay [10], in assay [8] and in [9] were 100%, 20.8% and 98.9%, respectively. Besides, the AIDH activity is 0 nM/min in assay [7], 11.2 nM/min in assay [11] and 0.2 nM/min in [12].

On to `CCCNC(=O)N(CC(C)C)S(=O)(=O)c1ccc(Cl)cc1`, for which the inhibition in assay [1] came to 100%. This molecule gave an ALDH activity (NADH formation rate) in assay [2] of 0 nM/min.

Take `CCCCN(C(=O)NCCC)S(=O)(=O)c1ccc(Cl)cc1`: the inhibition in [1] turned out to be 100%. For the same molecule, the ALDH activity (NADH formation rate) in [2] is 0 nM/min.

Take `CCCNC(=O)NS(=O)(=O)c1ccc(Cl)cc1`: in [3], the AIDH activity is 28.3 nM/min. The molecule also came in with an AlDH activity in assay [4] of 73.8 nmol/min/mg. In addition, the inhibition in [5] and in assay [6] was 0% in each case.

For the molecule `O=C=NC1CCCCC1`, the inhibition in assay [10] is 100%; in [8], 12.1%; in assay [9], 96.5%. Also, the AIDH activity turned out to be 0 nM/min in [7], 12.4 nM/min in assay [11] and 0.5 nM/min in [12].

For `CCCNC(=O)N(C(C)C)S(=O)(=O)c1ccc(Cl)cc1`, the inhibition in assay [1] was determined as 100%. In [2], the ALDH activity (NADH formation rate) stood at 0 nM/min.

The molecule `CCCNC(=O)N(CC(C)(C)C)S(=O)(=O)c1ccc(Cl)cc1` yielded an inhibition in assay [1] of 100%. In [2], the ALDH activity (NADH formation rate) was found to be 0 nM/min.

In the case of `CCCNC(=O)N(CCC)S(=O)(=O)c1ccc(Cl)cc1`, in assay [1], the inhibition is 91.1%. Also, in [2], the ALDH activity (NADH formation rate) came out at 1.3 nM/min.

`CCCNC(=O)N(C(C)(C)C)S(=O)(=O)c1ccc(Cl)cc1` yielded an inhibition in assay [1] of 100%. For the same molecule, the ALDH activity (NADH formation rate) in [2] amounted to 0 nM/min.

For `CCCOC(=O)N(CC)S(=O)(=O)c1ccc(Cl)cc1`, the inhibition in assay [1] was 1.4%. The same molecule gave an ALDH activity (NADH formation rate) in assay [2] of 14.6 nM/min.
